For orientation: Cmax means the maximum level reached in the sampled fluid or tissue. A word on the AUC(0-t): it is the area under the concentration-time curve up to a stated or last time point. Read a high AUC(0-t) as more exposure. A word on the Tmax: it is the time from dosing to the highest level.

SMILES strings stand for the structures.

The nature of data set [1]: Permeability by PAMPA assay at pH 7.4. Format: ADME. The procedure, abridged:
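Double-sink PAMPA, GIT-0 lipid-coated filter. Donor 50 μM final (from DMSO stock) at pH 5.0, 6.2 or 7.4; acceptor pH 7.4. Stirred 30 min (40 μm aqueous boundary layer), constant humidity. Both compartments read by UV absorbance 250–500 nm; Pe (cm/s) calculated, four wells per pH, mean ± SD.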
(In general: PAMPA measures passive passage across an artificial lipid membrane.)

Data set [2] in a line: Cmax in CD1 mouse at 50 mg/kg, po. The conditions noted are these: in vivo. Format: ADME, organism-based. Set-up: dose 50 mg/kg, route oral. The method in brief:
(§1)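 Male CD-1 mice given one 50 mg/kg oral gavage dose (n = 3), vehicle 0.9% saline or 5% DMSO/95% PEG300 depending on compound. Retro-orbital blood into EDTA under isoflurane at 15, 30, 60 min and 2, 4, 8, 10, 24, 48 h (3 mice per time point). Plasma analysed by LC-MS/MS; AUC0-t, Cmax, Tmax, t1/2 derived by noncompartmental software.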

Data set [3] is described as follows: AUClast in CD1 mouse at 50 mg/kg, po. Format: ADME, organism-based. Set-up: time 0 - last, dose 50 mg/kg, route oral. The conditions noted are these: plasma. The procedure, abridged: as §1
Data set [4] can be described thus: Permeability by PAMPA assay at pH 6.2. Format: ADME.
Data set [5] is described as follows: Tmax in CD1 mouse at 50 mg/kg, po. Format: ADME, organism-based. Conditions: in vivo. The arrangement: dose 50 mg/kg, route oral. The method in brief:
as §1

A short description of data set [6]: Toxicity in po dosed CD1 mouse administered qd for 7 days. Format: organism-based. The conditions noted are these: in vivo. The procedure, abridged:
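Male and female CD-1 mice (6–8 weeks, n = 5/sex/dose group) received oral gavage once daily for 7 days at 50, 100, 200 or 100, 200, 400 mg/kg/day, depending on the article. The article was suspended daily in 5% DMSO:95% PEG 300, and vehicle-treated animals served as controls. Body weights were taken predose, on day 4 and on day 8. Day-8 retro-orbital blood went to hematology and serum chemistry, followed by necropsy with histopathology and organ weights. MTD was estimated.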

Data set [7] is described as follows: Permeability by PAMPA assay at pH 5.0. Format: ADME.

Turning to `CCN(CC)CCCC(C)Nc1ccnc2cc(Cl)ccc12` (stereo not drawn) [CHLOROQUINE], the permeability in data set [1] is recorded as 775 ×10⁻⁶ cm/s; in data set [4], 51 ×10⁻⁶ cm/s. In addition, the Cmax in data set [2] turned out to be 444 nM. The compound further returned an AUC(0-t) in data set [3] of 2.64 µM·h. Also, the time to peak (Tmax) in data set [5] is 30 min.

With `CCCN(CCCNc1ccnc2cc(Cl)ccc12)CC1CC1`, the permeability is listed as 1109 ×10⁻⁶ cm/s in data set [1] and 2 ×10⁻⁶ cm/s in data set [4]. In data set [2], this compound returned a maximum concentration (Cmax) of 437 nM. In data set [3], this compound returned an area under the curve AUC(0-t) of 6.79 µM·h. Also, the Tmax in data set [5] worked out at 30 min.

In data set [1], `COc1cccc(CNCCCNc2ccnc3cc(Cl)ccc23)c1O` showed a permeability of 1363 ×10⁻⁶ cm/s. This compound also came in with a Cmax in data set [2] of 65.9 nM. The compound further returned an area under the curve AUC(0-t) in data set [3] of 0.62 µM·h. In data set [5], the time to peak (Tmax) was determined as 240 min. Besides, the MTD at 168 h in data set [6] stood at 400 mg/kg.

As for `CCN(CC)CCCC(C)Nc1ccnc2cc(C(F)(F)F)ccc12` (stereo not drawn), the permeability in data set [1] worked out at 2704 ×10⁻⁶ cm/s; in data set [4], 235 ×10⁻⁶ cm/s; in data set [7], 2 ×10⁻⁶ cm/s.

The compound `CCN(CC)CCCC(C)Nc1ccnc2cc(Oc3ccccc3)ccc12` (stereo not drawn) came in with a peak concentration (Cmax) in data set [2] of 261 nM. In data set [3], the AUC(0-t) came to 0.726 µM·h. The Tmax in data set [5] is 30 min.

As for `Clc1ccc2c(NCCCNCc3cccc4c3OCO4)ccnc2c1`, the permeability in data set [1] stood at 2400 ×10⁻⁶ cm/s; in data set [4], 979 ×10⁻⁶ cm/s; in data set [7], 19 ×10⁻⁶ cm/s. This compound also displayed a Cmax in data set [2] of 240 nM. The AUC(0-t) in data set [3] stood at 2.03 µM·h. Moreover, in data set [5], the time of peak concentration (Tmax) came to 120 min. The MTD at 168 h in data set [6] is 100 mg/kg.

Source of the values: ChEMBL document CHEMBL1157913, “Development of a new generation of 4-aminoquinoline antimalarial compounds using predictive pharmacokinetic and toxicology models” (J Med Chem, 2010).
